Sampled rows, rich in hits. Any-hit rate of the full collection: about 2.2%.
Ba/F3 V617F tox – reduce viability of Ba/F3 cells dependent on JAK2V617F; Ba/F3 EpoR-JAK2V617F viability, ATP luminescence; inhibition, % at 5.6 µM; 220,000 compounds, 1.1% hits;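 active = inhibition above the campaign mean plus 3 SD over all tested compounds, cut at about 24% in these data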;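 note: cytokine-independent growth of Ba/F3 cells driven by EpoR plus mutant JAK2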
APP transl inh – APP translation inhibition. SH-SY5Y APP 5'UTR-luciferase reporter, luminescence. inhibition, % at 2 µM. 190,000 compounds, 0.82% hits. AID 1285;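 active = inhibition above a set limit, derived from the sample mean plus 3 SD, cut at about 45% in these data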
b-catenin transl – modulators of beta-catenin nuclear translocation. HeLa beta-catenin nuclear translocation, immunofluorescence imaging. AID 1665. 190,000 compounds, 0.3% hits. nuclear translocation activity, % at 5 µM;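 active = nuclear translocation activity above 50% at 5 µM, with a well cell count of 50 or more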;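 note: per-cell ratio of nuclear to cytoplasmic median beta-catenin stain intensity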
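System: HeLa cells, endogenous beta-catenin; compound dosing: 5 µM primary single dose, 0.1% DMSO, 0.02–20 µM confirmation series; incubation: 24 h compound exposure at 37°C, 5% CO2; signal: beta-catenin immunofluorescence imaging with DAPI; evaluation: % activation, nuclear-to-cytoplasmic median beta-catenin signal ratio per cell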
BaF3 tox – reduces parental Ba/F3 cell viability, JAK2V617F counter-screen; 220,000 compounds, 1.1% hits; inhibition, % at 5.6 µM; CellTiter-Glo ATP luminescence; AID 1486;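 active = inhibition above a per-campaign cutoff, the mean inhibition of all tested compounds plus 3 SD, cut at about 27% in these data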
MT stabilizer – microtubule stabilization, imaging screen. % tubulin-high responders, % at 10 µM. HeLa tubulin immunostaining HCS, 24 h; share of cells brighter than vehicle mean+2SD. 200,000 compounds, 0.83% hits. AID 2205;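 active = plate Z-score above 3 for both tubulin-high and condensed-nucleus cell shares, with cell loss under 80%, at 10 µM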;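 note: anti alpha tubulin signal scored within the nucleus-defined area of each cell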
IEC-6 tox – counter-screen for KLF5 inhibitors: cytotoxicity in IEC-6 cells | IEC-6 cytotoxicity, luminescence viability | inhibition, % at 5 µM | 290,000 compounds, 0.78% hits | AID 1825
IEC-6 cytotox cf – confirmation of cytotoxic compounds in rat IEC-6 intestinal epithelial cells. shares compounds with IEC-6 tox. IEC-6 rat intestinal epithelial viability, luminescence. inhibition, % at 5 µM. 1,900 compounds, 63% hits. AID 1907
Numbers stand for hits. Cut-off read from the data, not from the text of the source, unless noted: active = inhibition above about 22%; inactive = the rest.

Screening CC(C)c1ccc(NC(=O)Nc2cnccn2)cc1 returned IEC-6 tox 42 and IEC-6 cytotox cf inactive.
Screening CCOC(=O)N1CCC(NC(=O)c2ccc3c(c2)N=C(C)c2c(C)ccc(C)c2S3)CC1 returned IEC-6 tox 87 and IEC-6 cytotox cf 67.
Cc1nnc(N/N=C/c2ccc(-c3ccc(Br)cc3)o2)n1N was read as Ba/F3 V617F tox inactive, APP transl inh inactive, b-catenin transl inactive, BaF3 tox inactive, MT stabilizer inactive, IEC-6 tox 37 and IEC-6 cytotox cf inactive.
Screening O=c1c2oc3ccccc3c2ncn1Cc1ccccc1Cl returned Ba/F3 V617F tox inactive, APP transl inh inactive, b-catenin transl inactive, BaF3 tox inactive, MT stabilizer inactive, IEC-6 tox 37 and IEC-6 cytotox cf 26.
COc1ccc(-n2nc(C(=O)NCC(=O)NCCCN3CCOCC3)c3ccccc3c2=O)cc1 was read as IEC-6 tox inactive.
Screening O=C(Nc1nnc(S(=O)(=O)N2CCCCC2)s1)c1cccc(Br)c1 returned IEC-6 tox inactive.
`COc1ccc(-c2csc(NC(=S)NC(=O)/C=C/c3ccco3)n2)cc1Br` gave Ba/F3 V617F tox inactive, b-catenin transl inactive, BaF3 tox inactive and IEC-6 tox inactive.
Screening CCOCCCNC(=S)Nc1ccc2nc(N3CCOCC3)cc(C)c2c1 returned IEC-6 tox inactive.
`Cc1cc(-c2ccc(S(=O)(=O)N(C)c3ccc(C)c(C)c3)s2)on1` gave IEC-6 tox 53 and IEC-6 cytotox cf 42.
Screening Cc1ccc(C(=O)N/C(=C\c2ccc(-c3cccc([N+](=O)[O-])c3)o2)C(=O)NCCCN(C)C)cc1 returned IEC-6 tox inactive.
CC(=O)c1ccc(N2CCN(C(=S)Nc3ccc(Oc4ccccc4)cc3)CC2)cc1 was read as Ba/F3 V617F tox inactive, APP transl inh inactive, b-catenin transl inactive, BaF3 tox inactive, MT stabilizer inactive and IEC-6 tox inactive.
CCOc1cc(N2CCOCC2)c(OCC)cc1NS(=O)(=O)c1ccc(Cl)s1 was read as Ba/F3 V617F tox inactive, APP transl inh inactive, b-catenin transl inactive, BaF3 tox 55, MT stabilizer 40, IEC-6 tox 57 and IEC-6 cytotox cf 58.
COc1cc(OC)cc(C(=O)Nc2ccc(N3CCN(C(=O)c4cccs4)CC3)cc2)c1 was read as IEC-6 tox 36 and IEC-6 cytotox cf 31.
For CN1CCc2c(sc(NC(=O)c3ccc([N+](=O)[O-])o3)c2C(N)=O)C1 the results were IEC-6 tox 101 and IEC-6 cytotox cf 88.
Cc1ccc(N(C)S(=O)(=O)c2ccc(-c3cc(C)no3)s2)cc1 was read as IEC-6 tox 41 and IEC-6 cytotox cf inactive.
`CCC(=O)N1CCN(c2ccccc2NC(=O)c2ccc([N+](=O)[O-])o2)CC1` gave IEC-6 tox 38 and IEC-6 cytotox cf inactive.
For COc1ccc(C2=NOC(COc3ccc4c(C)cc(=O)oc4c3)C2)c(OC)c1 (centres undefined) the results were Ba/F3 V617F tox 78, APP transl inh 73, b-catenin transl inactive, BaF3 tox 70, IEC-6 tox 60 and IEC-6 cytotox cf 56.
`COc1ccc(C(=O)NC(C)CCn2cccn2)cc1OC1CCN(C(C)C)CC1` (centres undefined) gave IEC-6 tox inactive.
S=C(Nc1ccc(-c2nc3ccccc3[nH]2)cc1)Nc1cccnc1 was read as IEC-6 tox inactive.
CCCCOc1ccc(C)cc1CN(CCO)CCO was read as Ba/F3 V617F tox inactive, APP transl inh inactive, BaF3 tox inactive, MT stabilizer inactive and IEC-6 tox inactive.
Screening O=C(Nc1c2c(nn1-c1ccc(F)cc1)CS(=O)(=O)C2)c1ccc2c(c1)OCO2 returned IEC-6 tox inactive.
Screening COc1ccccc1NC(=O)C1CCCN(S(=O)(=O)c2ccccc2)C1 (centres undefined) returned IEC-6 tox inactive.
`Cc1ccc(Nc2nc(-c3c(C)nc4ccccn34)cs2)cc1` gave Ba/F3 V617F tox 94, APP transl inh 96, b-catenin transl 112, BaF3 tox 92, MT stabilizer 17, IEC-6 tox 94 and IEC-6 cytotox cf 79.
N#Cc1c(NC(=O)c2ccc([N+](=O)[O-])o2)sc2c1CCC2 was read as IEC-6 tox 39 and IEC-6 cytotox cf inactive.
Screening O=c1c2c(-c3ccccc3)csc2ncn1/N=C/c1cccc([N+](=O)[O-])c1O returned Ba/F3 V617F tox inactive, APP transl inh inactive, b-catenin transl inactive, BaF3 tox inactive, MT stabilizer inactive and IEC-6 tox inactive.
CC(C)C(=O)N1CCN(c2ccccc2NC(=O)c2ccc([N+](=O)[O-])o2)CC1 was read as IEC-6 tox 26 and IEC-6 cytotox cf 23.
Screening Cc1ccc(-n2nc3c(N4CCC(C(=O)NCCc5ccccc5C)CC4)nnc(C)c3c2C)cc1 returned IEC-6 tox 23 and IEC-6 cytotox cf 34.
`CCC1CCC(N2CCN(c3ccc([N+](=O)[O-])cc3)CC2)CC1` (centres undefined) gave IEC-6 tox inactive.
Screening CC(C)(C)C(=O)Cn1ncc(Br)c(Br)c1=O returned Ba/F3 V617F tox inactive, APP transl inh 94, b-catenin transl inactive, BaF3 tox inactive, MT stabilizer inactive, IEC-6 tox 29 and IEC-6 cytotox cf inactive.
COc1ccc(C2=NOC(C(=O)NCc3ccco3)C2)cc1 (centres undefined) was read as Ba/F3 V617F tox inactive, APP transl inh inactive, b-catenin transl inactive, BaF3 tox inactive, MT stabilizer 38, IEC-6 tox 25 and IEC-6 cytotox cf 35.
CCN1CCN(S(=O)(=O)c2ccc(Cl)c(C(=O)N(C)Cc3ccc(Cl)cc3Cl)c2)CC1 was read as IEC-6 tox inactive.
Screening CC(C)c1ccc(N(C(=O)c2ccco2)C(C(=O)NC2CCCC2)c2ccncc2)cc1 (centres undefined) returned IEC-6 tox inactive.
Screening CCOC(=O)C1(CCOc2ccccc2)CCN(Cc2ccc(OC)c(COC)c2)CC1 returned IEC-6 tox inactive.
`N#CC(C#N)=C(Nc1ccc(F)cc1)SCc1cccc(Br)c1` gave Ba/F3 V617F tox inactive, APP transl inh inactive, b-catenin transl inactive, BaF3 tox inactive, MT stabilizer inactive, IEC-6 tox 30 and IEC-6 cytotox cf 41.
For CCC(C)(C)c1ccc(Oc2cccc(C(=O)O)c2)cc1 the results were Ba/F3 V617F tox inactive, b-catenin transl inactive, BaF3 tox inactive and IEC-6 tox inactive.
Screening Cc1cc(S(=O)(=O)N2CCOCC2)ccc1OCC(=O)N1CCCC1 returned IEC-6 tox inactive.
`O=S(=O)(Nc1cccc2ncccc12)c1cccs1` gave Ba/F3 V617F tox inactive, APP transl inh inactive, b-catenin transl inactive, BaF3 tox inactive, MT stabilizer inactive, IEC-6 tox 100 and IEC-6 cytotox cf 102.
`O=C(Nc1cccc(Cl)c1)c1cc(S(=O)(=O)N2CCOCC2)cs1` gave IEC-6 tox inactive.
COc1cc(/C=N/Nc2snc(SC)c2C#N)ccc1O was read as Ba/F3 V617F tox 73, APP transl inh 83, b-catenin transl inactive, BaF3 tox 62, MT stabilizer 49, IEC-6 tox 45 and IEC-6 cytotox cf 45.
Cc1ccccc1Cn1ccc(NC(=O)CCSc2nc(-c3ccco3)cc(C(F)(F)F)n2)n1 was read as Ba/F3 V617F tox inactive, APP transl inh inactive, BaF3 tox inactive, MT stabilizer inactive and IEC-6 tox inactive.

Compound activity from PubChem.
